In ChEMBL document CHEMBL1128222, “Novel inhibitors for multidrug resistance: 1,3,5-triazacycloheptanes” (J Med Chem, 1995):

Columns and labels:
P388/S [1] = assay: In vitro relative vinblastin uptake into P388/s (murine leukemia) cells following 10 uM treatment.; assay type: functional, Mus musculus
In short: (§1)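 10^6 P388/S or P388/ADR cells in 1 mL of 20 mM Hepes-buffered medium, pH 7.4. They are incubated with 4.6 kBq [3H]vinblastine with or without 10 μM compound (DMSO final 1%) at 37 °C for 30 min. Cells are then chilled, pelleted at 2 °C and washed twice in cold PBS. They are solubilized in NaOH and counted. The value is uptake relative to untreated cells.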

P388/ADR [2] = assay: In vitro relative vinblastin uptake into P388/ADR (murine leukemia/multidrug resistant) cells following 10 uM treatment.; assay type: functional, Mus musculus; in short: as §1
P388/ADR [3] = assay: Evaluation of inhibitory activity and adriamycin against multidrug resistant P388 cells (P388/ADR) cells; settings: Mus musculus
P388/S [4] = assay: Evaluation of inhibitory activity and cisplatin against drug sensitive P388 cells (P388/S) cells; assay type: functional, cell-based, Mus musculus; settings: Mus musculus, P388/S
In short: (§2)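 P388/S or P388/ADR cells at 10^5 cells/mL in RPMI-1640/10% FCS medium. They receive graded adriamycin, mitomycin C or cisplatin, alone or together with 2.5 μM modulator, for 48 h (DMSO final 0.25%). Growth is read by MTT and the antitumor-drug IC50 is reported.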

Mus musculus [5] = assay: Evaluation of ILS percentage of mice upon intraperitoneal injection of VBL / oral administration on days 1-4 and 6-8 at a concentration of 20 mg/kg; assay type: functional
In short: (§3)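 Female CD2F1 mice, 5 per group, were inoculated i.p. with 1.0 × 10^6 P388/ADR cells on day 0. VBL was given by i.p. injection and/or the test agent orally on days 1-4 and 6-8. Read-out was survival days (average ± SD) and ILS (%) against the untreated group, with P < 0.05 by Student's t-test or a two-sample test with Welch's correction.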

Mus musculus [6] = assay: Evaluation of Survival of mice upon intraperitoneal injection of VBL and/or oral administration on days 1-4 and 6-8 at a concentration of 10 mg/kg; assay type: functional; in short: as §3
P388/S [7] = assay: Relative increase in inhibitory activity against drug sensitive P388 cells (P388/S) cells at a concentration of 2.5 uM in presence of vinblastine; assay type: functional, Mus musculus
In short: (§4)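 Same 48 h MTT growth assay in P388/S or P388/ADR cells at 10^5 cells/mL. Vinblastine IC50 is found alone and with modulator at 1.0, 2.5 or 5.0 μM. The value is the relative increase in vinblastine growth-inhibitory effect, taken as the fold change in IC50 from the combined treatment.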

P388/S [8] = assay: Relative increase in inhibitory activity against drug sensitive P388 cells (P388/S) cells at a concentration of 1.0 uM in presence of vinblastine; assay type: functional, Mus musculus; in short: as §4
P388/S [9] = assay: Inhibitory activity against drug sensitive P388 cells (P388/S) cells in presence of cisplatin; assay type: functional, cell-based; settings: Mus musculus; in short: as §2
Mus musculus [10] = assay: Evaluation of Survival of mice intraperitoneal injection of VBL and/or oral administration on days 1-4 and 6-8 at a concentration of 40 mg/kg in mice; assay type: functional; in short: as §3
P388/ADR [11] = assay: In vitro for the inhibitory activity against multidrug resistant P388 cells (P388/ADR) cells at a concentration of 0 uM; assay type: functional, cell-based; settings: Mus musculus
In short: (§5)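 P388/S and P388/ADR murine leukemia cells are maintained by weekly intraperitoneal passage in female CDF1 mice. For the assay they are seeded at 10^5 cells/mL in RPMI-1640 with 10% FCS, 20 μM β-mercaptoethanol and 100 μg/mL kanamycin. Vinblastine is given with or without modulator (0–5.0 μM; DMSO final 0.25%) for 48 h. Growth is read by MTT and vinblastine IC50 is reported.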

P388/ADR [12] = assay: Inhibitory activity against multidrug resistant P388 cells (P388/ADR) cells at a concentration of 2.5 uM in presence of cisplatin; settings: Mus musculus
Mus musculus [13] = assay: Evaluation of ILS percentage of mice upon intraperitoneal injection of VBL and/or oral administration on days 1-4 and 6-8 at a concentration of 10 mg/kg; assay type: functional; in short: as §3
Mus musculus [14] = assay: Evaluation of Survival of mice upon intraperitoneal injection of VBL and/or oral administration on days 1-4 and 6-8 at a concentration of 20 mg/kg; assay type: functional; in short: as §3
P388/S [15] = assay: Inhibitory activity against drug sensitive P388 cells (P388/S) cells in presence of mitomycin C; assay type: functional, cell-based; settings: Mus musculus; in short: as §2
P388/S [16] = assay: In vitro evaluation for the inhibitory activity against drug sensitive P388 cells (P388/S) cells at a concentration of 1.0 uM; assay type: functional, cell-based; settings: Mus musculus; in short: as §5
P388/ADR [17] = assay: Inhibitory activity against multidrug resistant P388 cells (P388/ADR) cells at a concentration of 2.5 uM in presence of mitomycin C; settings: Mus musculus
P388/ADR [18] = assay: Relative increase in inhibitory activity against multidrug resistant P388 cells (P388/ADR) cells at a concentration of 5.0 uM in presence of vinblastine; assay type: functional, Mus musculus; in short: as §4
P388/S [19] = assay: In vitro evaluation for the inhibitory activity against drug sensitive P388 cells (P388/S) cells at a concentration of 2.5 uM; assay type: functional, cell-based; settings: Mus musculus; in short: as §5
P388/S [20] = assay: Inhibitory activity against drug sensitive P388 cells (P388/S) cells in presence of adriamycin; assay type: functional, cell-based; settings: Mus musculus; in short: as §2
P388/S [21] = assay: In vitro evaluation for the inhibitory activity against drug sensitive P388 cells (P388/S) cells at a concentration of 0 uM; assay type: functional, cell-based; settings: Mus musculus; in short: as §5
P388/S [22] = assay: Relative increase in inhibitory activity against drug sensitive P388 cells (P388/S) cells at a concentration of 5.0 uM in presence of vinblastine; assay type: functional, Mus musculus; in short: as §4
P388/S [23] = assay: In vitro evaluation for the inhibitory activity against drug sensitive P388 cells (P388/S) cells at a concentration of 5.0 uM; assay type: functional, cell-based; settings: Mus musculus; in short: as §5
Mus musculus [24] = assay: Evaluation of ILS percentage of mice upon intraperitoneal injection of VBL / oral administration on days 1-4 and 6-8 at a concentration of 40 mg/kg; assay type: functional; in short: as §3
P388/ADR [25] = assay: In vitro for the inhibitory activity against multidrug resistant P388 cells (P388/ADR) cells at a concentration of 2.5 uM; assay type: functional, cell-based; settings: Mus musculus; in short: as §5
P388/ADR [26] = assay: In vitro for the inhibitory activity against multidrug resistant P388 cells (P388/ADR) cells at a concentration of 1.0 uM; assay type: functional, cell-based; settings: Mus musculus; in short: as §5
P388/ADR [27] = assay: Relative increase in inhibitory activity against multidrug resistant P388 cells (P388/ADR) cells at a concentration of 2.5 uM in presence of vinblastine; assay type: functional, Mus musculus; in short: as §4
P388/ADR [28] = assay: Inhibitory activity against multidrug resistant P388 cells (P388/ADR) cells at a concentration of 2.5 uM in presence of adriamycin; settings: Mus musculus
P388/ADR [29] = assay: Relative increase in inhibitory activity against multidrug resistant P388 cells (P388/ADR) cells at a concentration of 1.0 uM in presence of vinblastine; assay type: functional, Mus musculus; in short: as §4
P388/ADR [30] = assay: In vitro for the inhibitory activity against multidrug resistant P388 cells (P388/ADR) cells at a concentration of 5 uM; assay type: functional, cell-based; settings: Mus musculus; in short: as §5

For `O=C1NC(=O)N(Cc2ccc(Cl)cc2)CCCN1Cc1ccc(Cl)cc1`, the Relative uptake (P388/S [1]) was 1.17 and the Relative uptake (P388/ADR [2]) was 2.86.
Work on `O=C1NC(=O)N(Cc2ccccc2)CCCN1Cc1ccccc1` yielded a Relative uptake (P388/S [1]) of 0.93 and a Relative uptake (P388/ADR [2]) of 1.78.
`Clc1ccc(CNCCNCc2ccc(Cl)cc2)cc1` gave a Relative uptake (P388/S [1]) of 1.04 and a Relative uptake (P388/ADR [2]) of 2.62.
`S=C1NC(=S)N(Cc2ccccc2)CCN1Cc1ccccc1` gave a Relative uptake (P388/S [1]) of 1.26 and a Relative uptake (P388/ADR [2]) of 4.16.
Compound `S=C1NC(=S)N(Cc2ccc(Cl)cc2)CCN1Cc1ccc(Cl)cc1` has a Relative uptake (P388/S [1]) of 1.48 and a Relative uptake (P388/ADR [2]) of 6.
Work on `CSC1=NC(=O)N(Cc2ccccc2)CCN1Cc1ccccc1` yielded a Relative uptake (P388/S [1]) of 1.37 and a Relative uptake (P388/ADR [2]) of 2.13.
`O=C1NC(=S)N(Cc2cccc(Cl)c2)CCN1Cc1cccc(Cl)c1` was tested, and the Relative uptake (P388/S [1]) was 1.26 and the Relative uptake (P388/ADR [2]) was 6.14.
Compound `O=C1NC(=O)N(Cc2cccc(Cl)c2)CCCN1Cc1cccc(Cl)c1` has a Relative uptake (P388/S [1]) of 1.12 and a Relative uptake (P388/ADR [2]) of 2.62.
In the case of `COc1ccc(CN2CCCN(Cc3ccc(OC)c(OC)c3)C(=O)NC2=O)cc1OC`, the Relative uptake (P388/S [1]) is reported as 1.06 and the Relative uptake (P388/ADR [2]) is reported as 1.11.
With `CSC1=NC(=O)N(Cc2cccc(Cl)c2)CCN1Cc1cccc(Cl)c1` the Relative uptake (P388/S [1]) was 1.16 and the Relative uptake (P388/ADR [2]) was 6.75.
`COc1ccc(CN2CCN(Cc3ccc(OC)c(OC)c3)C(=S)NC2=S)cc1OC` gave a Relative uptake (P388/S [1]) of 1.21 and a Relative uptake (P388/ADR [2]) of 5.26.
`COc1ccc(CN2CCN(Cc3ccc(OC)c(OC)c3)C(=O)NC2=O)cc1OC` gave a Relative uptake (P388/S [1]) of 0.93 and a Relative uptake (P388/ADR [2]) of 1.16.
Compound `COC12[C@H](COC(N)=O)C3=C(C(=O)C(C)=C(N)C3=O)N1C[C@@H]1N[C@@H]12.CSC1=NC(=O)N(Cc2ccc(Cl)cc2)CCN1Cc1ccc(Cl)cc1` has an IC50 (P388/ADR [3]) of 264 nM and an IC50 (P388/S [4]) of 44 nM.
In the case of `COc1cccc2c1C(=O)c1c(O)c3c(c(O)c1C2=O)C[C@@](O)(C(=O)CO)C[C@@H]3OC1C[C@H](N)[C@H](O)[C@H](C)O1.CSC1=NC(=O)N(Cc2ccc(Cl)cc2)CCN1Cc1ccc(Cl)cc1` (some centres undefined), the IC50 (P388/ADR [3]) is reported as 90 nM and the IC50 (P388/S [4]) is reported as 13 nM.
In the case of `CC[C@]1(O)C[C@H]2CN(CCc3c([nH]c4ccccc34)[C@@](C(=O)OC)(c3cc4c(cc3OC)N(C)[C@H]3[C@@](O)(C(=O)OC)[C@H](OC(C)=O)[C@]5(CC)C=CCN6CC[C@]43[C@@H]65)C2)C1.CSC1=NC(=O)N(Cc2ccc(Cl)cc2)CCN1Cc1ccc(Cl)cc1`, the ILS at 20 mg/kg (Mus musculus [5]) is reported as 37.5%, the Survival days (Mus musculus [6]) is reported as 11.6 and the Relative activity (P388/S [7]) is reported as 2.4. It also gave a Relative activity (P388/S [8]) of 1.9, an IC50 (P388/S [9]) of 72 nM and a Survival days (Mus musculus [10]) of 14. It also gave an IC50 (P388/ADR [11]) of 70 nM, an IC50 (P388/ADR [12]) of 51 nM and an ILS at 10 mg/kg (Mus musculus [13]) of 20.8%. It also gave a Survival days (Mus musculus [14]) of 13.2, an IC50 (P388/S [15]) of 44 nM and an IC50 (P388/S [16]) of 0.9 nM. The IC50 (P388/ADR [17]) was 264 nM, the Relative activity (P388/ADR [18]) was 23 and the IC50 (P388/S [19]) was 0.7 nM. It also gave an IC50 (P388/S [20]) of 13 nM, an IC50 (P388/S [21]) of 1.7 nM and a Relative activity (P388/S [22]) of 4.3. The IC50 (P388/S [23]) was 0.4 nM, the ILS at 40 mg/kg (Mus musculus [24]) was 45.8% and the IC50 (P388/ADR [25]) was 6.2 nM. The IC50 (P388/ADR [26]) was 23 nM, the Relative activity (P388/ADR [27]) was 11 and the IC50 (P388/ADR [28]) was 90 nM. It also gave a Relative activity (P388/ADR [29]) of 3.2 and an IC50 (P388/ADR [30]) of 2.2 nM.
